# Experimental data reported in ChEMBL document CHEMBL1821554, “Synthesis and anticancer activity of chalcone-pyrrolobenzodiazepine conjugates linked via 1,2,3-triazole ring side-armed with alkane spacers” (2011).
# Active and inactive are the calls of the source. The rule behind the calls is not given here.
# Columns and labels:
# [1] = Down regulation of NF-kappaB activity expressed in human MCF7 cells transfected with NF-kB SEAP plasmid at 4 uM after 24 hrs by chemiluminescence-based luminometric analysis; type: cell-based
# Summary of the method: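 MCF-7 cells were transiently transfected with the NF-kB SEAP plasmid using lipofectamine 2000. After 24 h, cells were treated with 4 µM compound for 24 h. Lysates were assayed with a chemiluminescent reagent and read by luminometry and by 30 min X-ray film exposure. Transfected untreated cells served as control.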
# A2780 = assay: Anticancer activity against human A2780 cells by SRB method; type: functional
# Summary of the method: (§1)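 Growth inhibition over a panel of human cancer lines (lung, ovarian, oral, colon, prostate, cervix, breast). Value is the 50% growth-inhibition concentration, reported as the mean ± standard error of the mean of three determinations.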
# MCF7 [2] = assay: Cell cycle arrest in human MCF7 cells assessed as accumulation at G1 phase at 10 uM after 24 hrs using propidium iodide staining based flow cytometric analysis (reference value: 47.64 +/- 1.49 %); type: functional
# HOP-62 = assay: Anticancer activity against human HOP62 cells by SRB method; type: functional; summary of the method: as §1
# MCF7 [3] = assay: Cytotoxicity against human MCF7 cells assessed as reduction in cell viability at 2 uM after 24 hrs by MTT assay; type: functional, cell-based
# PC-3 = assay: Anticancer activity against human PC3 cells by SRB method; type: functional; summary of the method: as §1
# MCF7 [4] = assay: Induction of apoptosis in human MCF7 cells assessed as down regulation of Bcl2 expression at 4 uM after 24 hrs by ELISA; type: functional, cell-based
# Summary of the method: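 MCF-7 cells were treated with 4 µM compound for 24 h. Lysates were added to Bcl2 antibody-coated wells, followed by biotinylated anti-human Bcl2 monoclonal antibody, and bound Bcl2 was detected with streptavidin-HRP (sandwich ELISA).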
# MCF7 [5] = assay: Cell cycle arrest in human MCF7 cells assessed as accumulation at G0/G1 phase at 4 uM after 24 hrs using propidium iodide staining based flow cytometric analysis; type: functional
# Summary of the method: (§2)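 MCF-7 cells were seeded at 5 × 10^5 per 60 mm dish and grown for 24 h, then exposed to 4 µM compound for 24 h. Cells were trypsinized, fixed in ice-cold 70% ethanol at 4 °C for 30 min and treated with 1 mg/ml RNase at 37 °C for 30 min. They were stained with propidium iodide/citrate/Triton X-100, and DNA content was read on 20,000 events by flow cytometry. Three independent repeats.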
# [6] = Anticancer activity against human Gurav cells by SRB method; type: functional; summary of the method: as §1
# MCF7 [7] = assay: Cell cycle arrest in human MCF7 cells assessed as accumulation at G2/M phase at 10 uM after 24 hrs using propidium iodide staining based flow cytometric analysis (reference value: 38.15 +/- 1.068 %); type: functional
# [8] = Anticancer activity against human DWD cells by SRB method; type: functional; summary of the method: as §1
# MCF7 [9] = assay: Downregulation of cyclin D1 protein expression in human MCF7 cells at 4 uM after 24 hrs by Western blot analysis; type: functional, cell-based
# Summary of the method: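 MCF-7 cells at 80% confluency were treated with 4 µM compound for 24 h. Cells were lysed in RIPA buffer with protease inhibitors and protein was quantified by Bradford. 50 µg per lane was run on 12% SDS-PAGE and transferred to PVDF. Blots were probed overnight at 4 °C with rabbit polyclonal anti-cyclin D1, with β-actin as loading control, and detected by chemiluminescence.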
# MCF7 [10] = assay: Induction of apoptosis in human MCF7 cells assessed as down regulation of Bcl-xL expression at 4 uM after 24 hrs by Western blot
# MCF7 [11] = assay: Induction of cell cycle arrest at G1 phase in human MCF7 cells at 4 uM after 24 hrs using propidium iodide staining based flow cytometric analysis; type: functional; summary of the method: as §2
# ZR-75-1 = assay: Anticancer activity against human ZR-75-1 cells by SRB method; type: functional; summary of the method: as §1
# [12] = target: G1/S-specific cyclin-D1 (Homo sapiens) (UniProt P24385); assay: Down regulation of Cyclin D1 promoter activity expressed in human MCF7 cells co-transfected with luciferase gene at 4 uM after 24 hrs by luciferase reporter gene assay; type: cell-based
# Summary of the method: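 MCF-7 cells were transfected for 24 h with the cyclin D1 promoter (−1745) luciferase construct, which contains an NF-kB site. Cells were then treated with 4 µM compound (final) for a further 24 h, and lysate luciferase was measured by luminometer. Untransfected cells served as negative control and transfected untreated cells as control.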
# COLO 205 = assay: Anticancer activity against human COLO205 cells by SRB method; type: functional; summary of the method: as §1
# MCF7 [13] = assay: Cell cycle arrest in human MCF7 cells assessed as accumulation at S phase at 10 uM after 24 hrs using propidium iodide staining based flow cytometric analysis (reference value: 12.92 +/- 1 %); type: functional
# A549 = assay: Anticancer activity against human A549 cells by SRB method; type: functional; summary of the method: as §1
# MCF7 [14] = assay: Anticancer activity against human MCF7 cells by SRB method; type: functional; summary of the method: as §1
# MCF7 [15] = assay: Cell cycle arrest in human MCF7 cells assessed as accumulation at G0 phase at 10 uM after 24 hrs using propidium iodide staining based flow cytometric analysis (reference value: 1.27 +/- 0.08 %); type: functional
# SiHa = assay: Anticancer activity against human SiHa cells by SRB method; type: functional; summary of the method: as §1
# KB = assay: Anticancer activity against human KB cells by SRB method; type: functional; summary of the method: as §1
# MCF7 [16] = assay: Cytotoxicity against human MCF7 cells assessed as reduction in cell viability at 4 uM after 24 hrs by MTT assay; type: functional, cell-based
# Summary of the method: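 MCF-7 cells were seeded at 10,000 per well and left overnight, then treated with 4 µM compound for 24 h. MTT was added for 2 h at 37 °C, formazan was solubilized in extraction buffer, and OD was read at 570 nm. Untreated cells served as control. Three independent experiments, SD.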
# Chain of G1/S-specific cyclin-D1 (Homo sapiens) (P24385 whole entry): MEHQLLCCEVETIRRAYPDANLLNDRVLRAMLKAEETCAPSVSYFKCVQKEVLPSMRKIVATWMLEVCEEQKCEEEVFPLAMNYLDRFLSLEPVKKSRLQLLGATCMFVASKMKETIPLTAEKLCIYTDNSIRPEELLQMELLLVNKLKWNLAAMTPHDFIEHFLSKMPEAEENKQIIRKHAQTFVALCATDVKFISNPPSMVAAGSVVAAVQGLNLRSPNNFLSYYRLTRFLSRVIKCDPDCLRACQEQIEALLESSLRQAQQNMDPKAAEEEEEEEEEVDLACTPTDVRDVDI
Compound,GI50 (A2780) [nM],GI50 (PC-3) [nM],GI50 (COLO 205) [nM],GI50 (A549) [nM],GI50 (MCF7 [14]) [nM],GI50 (KB) [nM],Activity [1],Activity (MCF7 [2]) [%],GI50 (HOP-62) [nM],Activity (MCF7 [3]),Activity (MCF7 [4]),Activity (MCF7 [5]) [%],GI50 [6] [nM],Activity (MCF7 [7]) [%],GI50 [8] [nM],Activity (MCF7 [11]),GI50 (ZR-75-1) [nM],Activity (MCF7 [13]) [%],Activity (MCF7 [15]) [%],GI50 (SiHa) [nM],further results
COc1cc(/C=C/C(=O)c2ccc(O)cc2)ccc1OCCCCn1cc(COc2cc3c(cc2OC)C(=O)N2CCC[C@H]2C=N3)nn1,110,150,110,< 150,160,160,–,–,190,–,–,–,130,–,< 160,–,160,–,–,2520,–
COc1cc2c(cc1OCc1ccccc1)N=C[C@@H]1C[C@H](n3cc(COc4ccc(/C=C/C(=O)c5ccccc5O)cc4OC)nn3)CN1C2=O,–,–,–,–,–,–,–,54.61,–,inactive,–,59.79,–,32.06,–,Active,–,6.65,5.21,–,–
COc1ccc(/C=C/C(=O)c2ccc(O)cc2)cc1O,–,–,–,–,–,–,–,51.61,–,–,–,64.11,–,31.5,–,–,–,6.55,10.15,–,Activity (MCF7 [16]): Active
COc1cc2c(cc1O)N=C[C@@H]1CCCN1C2=O,140,200,110,160,170,170,Active,61.81,150,–,Active,71.1,160,20.89,–,–,–,9.67,7.62,170,Activity (MCF7 [9]): Active; Activity (MCF7 [10]): Active; Activity (MCF7 [16]): Active; Activity [12]: Active
COc1cc(/C=C/C(=O)c2ccc(O)cc2)ccc1OCCCn1cc(COc2cc3c(cc2OC)C(=O)N2CCC[C@H]2C=N3)nn1,120,160,–,150,160,2030,Active,72.51,170,inactive,Active,87.7,130,7.33,120,Active,170,6.48,13.67,180,Activity (MCF7 [9]): Active; Activity (MCF7 [10]): Active; Activity (MCF7 [16]): Active; Activity [12]: Active
COc1cccc2c1C(=O)c1c(O)c3c(c(O)c1C2=O)C[C@@](O)(C(=O)CO)C[C@@H]3O[C@H]1C[C@H](N)[C@H](O)[C@H](C)O1 [DOXORUBICIN],160,–,140,–,170,170,–,–,140,–,–,–,170,–,100,–,–,–,–,170,–

# Now from value to compound, other results behind:
GI50 (A2780) [nM],GI50 (PC-3) [nM],GI50 (COLO 205) [nM],GI50 (A549) [nM],GI50 (MCF7 [14]) [nM],GI50 (KB) [nM],Compound,Activity [1],Activity (MCF7 [2]) [%],GI50 (HOP-62) [nM],Activity (MCF7 [3]),Activity (MCF7 [4]),Activity (MCF7 [5]) [%],GI50 [6] [nM],Activity (MCF7 [7]) [%],GI50 [8] [nM],Activity (MCF7 [11]),GI50 (ZR-75-1) [nM],Activity (MCF7 [13]) [%],Activity (MCF7 [15]) [%],GI50 (SiHa) [nM],further results
150,190,100,2090,180,–,COc1cc(/C=C/C(=O)c2cc(Cl)ccc2O)ccc1OCCCCCn1cc(COc2cc3c(cc2OC)C(=O)N2CCC[C@H]2C=N3)nn1,Active,60.56,2280,inactive,Active,60.18,190,22.06,2300,Active,2020,7.28,10.75,–,Activity (MCF7 [9]): Active; Activity (MCF7 [10]): Active; Activity [12]: Active
150,2230,110,2780,2350,–,COc1cc2c(cc1OC)C(=O)N1C[C@@H](n3cc(COc4ccc(/C=C/C(=O)c5ccccc5O)cc4OC)nn3)C[C@H]1C=N2,–,50.9,–,inactive,–,55.24,2510,35.19,2700,Active,–,8.71,5.19,–,–
140,2040,140,170,2100,180,COc1cc(/C=C/C(=O)c2ccccc2O)ccc1OCCCCCn1cc(COc2cc3c(cc2OC)C(=O)N2CCC[C@H]2C=N3)nn1,–,46.39,2560,inactive,–,56.23,160,35.88,2300,Active,170,9.89,7.81,2710,–
100,130,–,< 160,140,170,COc1cc(/C=C/C(=O)c2ccccc2O)ccc1OCCCCn1cc(COc2cc3c(cc2OC)C(=O)N2CCC[C@H]2C=N3)nn1,Active,77.47,160,inactive,Active,89.1,120,7.07,< 130,Active,150,4.99,10.79,140,Activity (MCF7 [9]): Active; Activity (MCF7 [10]): Active; Activity (MCF7 [16]): Active; Activity [12]: Active
130,160,< 100,190,160,2660,COc1cc(/C=C/C(=O)c2cc(Cl)ccc2O)ccc1OCCCCn1cc(COc2cc3c(cc2OC)C(=O)N2CCC[C@H]2C=N3)nn1,–,50.63,2500,inactive,–,61.38,1660,31.07,< 170,Active,190,7.74,10.51,–,–
170,2480,150,2330,2400,2190,COc1cc(/C=C/C(=O)c2ccccc2O)ccc1OCCCn1cc(COc2cc3c(cc2OC)C(=O)N2CCC[C@H]2C=N3)nn1,Active,64.08,2920,inactive,Active,76.87,2310,14.32,–,Active,2200,9.52,12.06,–,Activity (MCF7 [9]): Active; Activity (MCF7 [10]): Active; Activity (MCF7 [16]): Active; Activity [12]: Active
